# Data as given in ChEMBL document CHEMBL1157649, “Cytotoxic 2-benzylidene-6-(nitrobenzylidene)cyclohexanones which display substantially greater toxicity for neoplasms than non-malignant cells” (Bioorg Med Chem, 2010).
# How the values were obtained:
# [1] = Partition coefficient, log P of the compound; type: physicochemical; conditions: octanol/water
# [2] = system: Mus musculus; assay: Toxicity in mouse assessed as induction of mortality at 30 to 300 mg/kg, ip; type: organism-based; parameters: dose 30-300 mg/kg, route intraperitoneal; conditions: in vivo
# [3] = Cytotoxicity against human HGF cells after 24 hrs; type: cell-based; conditions: hgf, 24 h
# Outline: (§1)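 Cells (HGF gingival fibroblasts, HPC pulp cells, HPLF periodontal ligament fibroblasts, HSC-2 and HSC-4 squamous carcinoma, HL-60 promyelocytic leukemia) were exposed to graded concentrations for 24 h, up to a maximum of 400 μM. CC50 is the concentration reducing viable cell number by 50%, taken from dose–response curves. Values are from duplicate determinations differing by less than 5%.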
# [4] = Cytotoxicity against human HPC cells after 24 hrs; type: cell-based; conditions: hpc, 24 h; outline: as §1
# [5] = Cytotoxicity against human HPLF cells after 24 hrs; type: cell-based; conditions: hplf, 24 h; outline: as §1
# [6] = system: HL-60; assay: Cytotoxicity against human HL60 cells after 24 hrs; type: functional; conditions: HL-60, 24 h; outline: as §1
# [7] = system: HSC-2; assay: Cytotoxicity against human HSC2 cells after 24 hrs; type: functional; conditions: HSC-2, 24 h; outline: as §1
# [8] = system: HSC-4; assay: Cytotoxicity against human HSC4 cells after 24 hrs; type: functional; conditions: HSC-4, 24 h; outline: as §1
# [9] = system: HL-60; assay: Selectivity index, ratio of CC50 for human normal cells to CC50 for human HL60 cells; type: functional
# Outline: (§2)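 The index is the average CC50 toward the three normal cell types (HGF, HPC, HPLF) divided by the CC50 toward the indicated malignant line.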
# [10] = system: HSC-2; assay: Selectivity index, ratio of CC50 for human normal cells to CC50 for human HSC2 cells; type: functional; outline: as §2
# [11] = system: HSC-4; assay: Selectivity index, ratio of CC50 for human normal cells to CC50 for human HSC4 cells; type: functional; outline: as §2
SMILES,logP [1],Activity [2],CC50 [3] [µM],CC50 [4] [µM],CC50 [5] [µM],CC50 [6] [µM],CC50 [7] [µM],CC50 [8] [µM],Selectivity Index [9],Selectivity Index [10],Selectivity Index [11]
CN(C)c1ccc(/C=C2\CCC/C(=C\c3ccc([N+](=O)[O-])cc3)C2=O)cc1,5.03,Non-toxic,> 400,> 400,> 400,> 400,11,> 400,–,–,–
O=C1CCCC/C1=C\c1ccccc1[N+](=O)[O-],–,Non-toxic,218,117,103,27,28,29,5.4,5.2,5
COc1cc(OC)c(OC)cc1/C=C1\CCC/C(=C\c2ccc([N+](=O)[O-])cc2)C1=O,–,Non-toxic,> 400,> 400,> 400,400,67,250,1,>6,>1.6
Cc1ccc(/C=C2\CCC/C(=C\c3ccccc3[N+](=O)[O-])C2=O)cc1,5.15,–,> 400,> 400,> 400,11,11,40,>36,>36,>10
O=C1CCCC/C1=C\c1cccc([N+](=O)[O-])c1,–,Non-toxic,74,49,56,5.8,6.6,18,10,9.1,3.3
O=C1/C(=C/c2ccc(Cl)cc2)CCC/C1=C\c1cccc([N+](=O)[O-])c1,5.58,–,39,18,38,3.2,2.2,2.3,10,15,14
O=C1/C(=C/c2ccccc2)CCC/C1=C\c1cccc([N+](=O)[O-])c1,4.9,Non-toxic,25,14,18,3,3.7,2.4,6.3,5.1,7.9
COc1ccc(/C=C2\CCC/C(=C\c3cccc([N+](=O)[O-])c3)C2=O)cc1,4.96,Non-toxic,> 400,33,354,7.2,4.8,11,>36,>55,>24
CN(C)c1ccc(/C=C2\CCC/C(=C\c3ccccc3[N+](=O)[O-])C2=O)cc1,4.8,–,> 400,> 400,> 400,> 400,> 400,> 400,1,1,1
CN(C)c1ccc(/C=C2\CCC/C(=C\c3cccc([N+](=O)[O-])c3)C2=O)cc1,5,Non-toxic,> 400,> 400,> 400,30,32,71,–,–,–
O=C1/C(=C/c2ccc(F)cc2)CCC/C1=C\c1ccc([N+](=O)[O-])cc1,5.09,Non-toxic,326,> 400,> 400,32,19,15,–,–,–
O=C1/C(=C/c2ccc(F)cc2)CCC/C1=C\c1cccc([N+](=O)[O-])c1,5.07,Non-toxic,42,38,36,1,2.2,2.5,–,–,–
